Kir21 inh = blocks the mouse Kir2.1 inward-rectifier potassium channel | P35561 | HEK293-Kir2.1, FluxOR thallium flux fluorescence; hits give low values | B-score at 10 µM | 310,000 compounds, 0.85% hits | AID 1672;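 active = fluorescence ratio B-score at or below minus 3 SD of library scores, with starting-brightness B-score within 2 SD, cut at about -4.2 in these data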;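 note: channel flux triggered by added potassium and thallium sulfate stimulus; B-score of peak minus minimum fluorescence over baseline after thallium stimulus; more negative B-score means stronger Kir2.1 block with less thallium influx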
KCNQ1 inh = human KCNQ1 channel inhibition | P51787 | CHO-K1 KCNQ1, FluxOR thallium flux fluorescence; hits give high values | B-score at 10 µM | 310,000 compounds, 1.3% hits;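 active = compounds whose thallium flux B-score, printed positive for inhibition, exceeds three library SD while starting fluorescence stays within three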;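 note: channel opened by potassium depolarization with thallium stimulus after 20 min compound exposure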
hERG protect = hERG (human) protection from proarrhythmic block. Q12809. CHO-hERG, FluxOR thallium flux, dofetilide IC70 present. activation (rescue from dofetilide block), less the hit threshold, % at 10 µM. 310,000 compounds, 0.51% hits;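 active = activation above the mean of controls blocked by dofetilide plus 5 SD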;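 note: thallium influx through hERG after potassium depolarization seen as dye fluorescence rise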
KCNK3 block = human KCNK3 channel inhibition, primary screen. CHO-KCNK3 thallium flux, FluxOR fluorescence; hits give low values. 340,000 compounds, 0.84% hits. B-score at 10 µM. O14649;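 active = B-score under library mean minus 4 SD, starting fluorescence ratio at most library mean plus 5 SD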;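 note: more negative B-score means stronger inhibition of thallium flux through KCNK3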
KCNQ1 act = potentiates or activates the human KCNQ1 potassium channel; CHO-K1 KCNQ1, thallium flux FluxOR fluorescence; hits give high values; P51787; 310,000 compounds, 0.35% hits; B-score at 10 µM;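 active = fluorescence ratio B-score, a plate-corrected score, at least three library SD, with initial intensity B-score within 5 SD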
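Medium – assay buffer, equal DMSO in all wells · Material – CHO-K1 cell line with stable KCNQ1 potassium channel expression · Signal – kinetic FluxOR thallium fluorescence, 10-s 1-Hz baseline, 110-s post-stimulus read · Compound – single concentration per compound, DMSO matched to controls · Schedule – 37 °C overnight plating, 90-min dark dye load, 20-min compound pretreatment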
KCNK9 block = blocks the human KCNK9 two-pore domain potassium channel | AID 488922 | 310,000 compounds, 1.2% hits | B-score at 10 µM | HEK293 KCNK9, FluxOR thallium flux fluorescence; hits give low values | Q9NPC2;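 active = ratio B-score over 3 SD below the library mean, with starting fluorescence within 5 SD of its mean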;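 note: negative B-score means less thallium flux so channel inhibition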
Target sequence (Q9NPC2 whole entry, looked up, the tested form may be a part): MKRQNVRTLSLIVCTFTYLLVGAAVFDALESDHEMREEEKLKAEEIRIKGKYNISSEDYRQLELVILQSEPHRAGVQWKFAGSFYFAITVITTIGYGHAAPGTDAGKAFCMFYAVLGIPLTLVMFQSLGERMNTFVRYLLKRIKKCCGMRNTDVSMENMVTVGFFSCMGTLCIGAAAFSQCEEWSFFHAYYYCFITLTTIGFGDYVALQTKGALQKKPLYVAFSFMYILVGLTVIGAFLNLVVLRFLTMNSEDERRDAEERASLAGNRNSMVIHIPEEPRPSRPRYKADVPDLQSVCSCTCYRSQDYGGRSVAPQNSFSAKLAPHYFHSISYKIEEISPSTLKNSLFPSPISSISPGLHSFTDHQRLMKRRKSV
KCNK9 block conf = human KCNK9 inhibitor confirmation; shares compounds with KCNK9 block; HEK293 KCNK9 cells, FluxOR thallium flux fluorescence; inhibition, % at 10 µM; 4,900 compounds, 43% hits; AID 492992;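 active = thallium signal inhibited by more than 5 SD of the compound-free buffer control wells, on both duplicate plates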;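 note: 0% = assay buffer control wells without compound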
Kir21 sel = selectivity of KCNK9 modulators against mouse Kir2.1 | shares compounds with KCNK9 block | Kir2.1 cells, FluxOR thallium flux fluorescence | inhibition, % at 10 µM | 4,900 compounds, 4% hits | AID 492993;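 active = thallium signal drop more than 5 SD beyond the mean of the no-compound control wells, seen in both duplicate plates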;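 note: signal is fluorescence rise after thallium addition divided by baseline fluorescence; plate controls were assay buffer only for no effect and full block by chlorpromazine control for full effect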
KCNK9 uninduced = non-induced cell nonspecific activity of KCNK9 modulators; shares compounds with KCNK9 block; non-induced KCNK9-HEK293, FluxOR thallium flux; inhibition, % at 10 µM; 4,900 compounds, 40% hits; AID 492997;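 active = thallium signal drop beyond 5 SD of the untreated control mean, on both duplicate plates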;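 note: plate controls were buffer only IC0 wells for no effect and SID17386958 at its maximal inhibitory level for full effect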
KCNK3 inh conf = human KCNK3 channel inhibition, confirmation assay | shares compounds with KCNK3 block | CHO-KCNK3 thallium flux, FluxOR fluorescence; 0% buffer, 100% carvedilol maximal block | ratio percent of control, % at 10 µM | 2,400 compounds, 99% hits | AID 651638;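 active = ratio percent of control, averaged over triplicates, above buffer control mean plus 5 SD, cut at about 64% in these data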;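 note: ratio is the fluorescence rise from min to max over baseline after thallium stimulus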
KCNK3 noninduced = counter-screen for KCNK3 inhibitors: effect in non-induced cells; shares compounds with KCNK3 block; non-induced KCNK3 parental cells, FluxOR thallium flux; hits give low values; thallium flux ratio (lower = more inhibition) at 10 µM; 2,400 compounds, 40% hits; AID 651747;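 active = thallium flux ratio, averaged over three wells, more than 5 SD below the buffer control mean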;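 note: host cells are CHO cells without KCNK3 induction; ratio is peak minus trough fluorescence over baseline then normalized to buffer controls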
Active calls of the source: *. An excerpt weighted towards active compounds, which were near 3.7% of everything screened.

How did Cc1nn(C(=O)CCCC(=O)NCc2ccccc2)c2ccccc12 do in these assays?
Kir21 inh: 0.7; KCNQ1 inh: inactive; hERG protect: -8; KCNK3 block: inactive; KCNQ1 act: inactive; KCNK9 block: inactive

Results for CCCCCCCCn1c2c(c(=N)c3ccccc31)CCC2 ?
Kir21 inh: -15*; KCNQ1 inh: 11*; hERG protect: -27; KCNK3 block: inactive; KCNQ1 act: inactive; KCNK9 block: -16*; KCNK9 block conf: 51%*; Kir21 sel: 83%*; KCNK9 uninduced: inactive; KCNK3 inh conf: 140*; KCNK3 noninduced: 0.14*

Results for Cc1ccc(N2C(=O)c3ccccc3C2Nc2ccc(S(=O)(=O)N3CCCCC3)cc2)nc1 (stereo not drawn) ?
Kir21 inh: -2.2; KCNQ1 inh: inactive; hERG protect: -4; KCNK3 block: -10*; KCNQ1 act: inactive; KCNK9 block: -11*; KCNK9 block conf: inactive; Kir21 sel: inactive; KCNK9 uninduced: 30%*; KCNK3 inh conf: 121*; KCNK3 noninduced: 0.15*

What do the screens show for `O=C(Nn1c(SCc2cccc([N+](=O)[O-])c2)nc2ccccc2c1=O)c1ccccc1`?
Kir21 inh: -0.33; KCNQ1 inh: inactive; hERG protect: -16; KCNK3 block: inactive; KCNQ1 act: inactive; KCNK9 block: -13*; KCNK9 block conf: 67%*; Kir21 sel: inactive; KCNK9 uninduced: 43%*

Results for Cc1ccccc1CCN1CCCC(CN(C)CC(C)(C)C)C1 (stereo not drawn) ?
Kir21 inh: -0.31; KCNQ1 inh: inactive; hERG protect: -10; KCNK3 block: inactive; KCNQ1 act: inactive; KCNK9 block: inactive

How did CCOC(=O)COc1c(OC)cc(Cl)cc1C1Nc2ccccc2C(=O)N1c1ccccc1 (stereo not drawn) do in these assays?
Kir21 inh: -0.35; KCNQ1 inh: inactive; hERG protect: -6; KCNK3 block: -11*; KCNQ1 act: inactive; KCNK9 block: -11*; KCNK9 block conf: 56%*; Kir21 sel: inactive; KCNK9 uninduced: 36%*; KCNK3 inh conf: 107*; KCNK3 noninduced: 0.14*

Results for Cc1cc(C)nc(-n2nc(C)cc2NC(=O)c2ccc(S(=O)(=O)N3CCOCC3)cc2)n1 ?
Kir21 inh: 0.02; KCNQ1 inh: inactive; hERG protect: -11; KCNQ1 act: inactive; KCNK9 block: inactive

How did CC1(C)CC(=O)C2=C(C1)N=C1c3ccccc3C(=O)C1C2c1ccc(Cl)cc1 (stereo not drawn) do in these assays?
Kir21 inh: -0.01; KCNQ1 inh: inactive; hERG protect: -11; KCNK3 block: -15*; KCNQ1 act: inactive; KCNK9 block: -12*; KCNK9 block conf: 55%*; Kir21 sel: inactive; KCNK9 uninduced: 40%*; KCNK3 inh conf: 122*; KCNK3 noninduced: 0.14*

What do the screens show for `Cc1nn(-c2ccc(Cl)cc2Cl)c(=O)c2ccccc12`?
Kir21 inh: -0.42; KCNQ1 inh: inactive; hERG protect: 1; KCNK3 block: inactive; KCNQ1 act: inactive; KCNK9 block: inactive
